Assay results as given in ChEMBL document CHEMBL4024789, “Neutral Porphyrin Derivative Exerts Anticancer Activity by Targeting Cellular Topoisomerase I (Top1) and Promotes Apoptotic Cell Death without Stabilizing Top1-DNA Cleavage Complexes” (J Med Chem, 2018).
Activity calls are given as the source filed them. The calls are words filed in the database; no cut-off is given here.

Legend:
[1] = system: MEF; experiment: Cytotoxicity against TDP1-/- MEF assessed as reduction in cell viability by MTT assay; type: cell-based; conditions: Mus musculus
How it was run: (§1)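 Survival of each cell line measured across a range of compound concentrations. Percent inhibition of viability at each concentration calculated against untreated control and IC50 estimated. MEFs were TDP1+/+ and TDP1–/– primary cells. Mean ± SD of at least three experiments in duplicate.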

[2] = system: MCF7; experiment: Induction of ROS accumulation in human MCF7 cells at 10 uM up to 24 hrs in presence of ROS inhibitor NAC by CM-H2DCFDA dye based spectrofluorometric method; type: functional, cell-based
How it was run: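 MCF7 cells treated with 10 μM for the indicated times, with 0.2% DMSO as vehicle control, or pretreated with NAC (10 mM) for 30 min. ROS read as DCF fluorescence from CM-H2DCFDA. Mean ± SD of three independent experiments.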

[3] = target: T1, DNA topoisomerase 1 (Homo sapiens) (UniProt P11387); experiment: Inhibition of recombinant human topoisomerase-1 expressed in baculovirus infected sf9 cells at 1 uM using supercoiled pBS SK(+) DNA as substrate preincubated for 5 mins followed by substrate addition measured after 15 mins by ethidium bromide staining based agarose gel electrophoresis method relative to control
T1 sequence (whole entry): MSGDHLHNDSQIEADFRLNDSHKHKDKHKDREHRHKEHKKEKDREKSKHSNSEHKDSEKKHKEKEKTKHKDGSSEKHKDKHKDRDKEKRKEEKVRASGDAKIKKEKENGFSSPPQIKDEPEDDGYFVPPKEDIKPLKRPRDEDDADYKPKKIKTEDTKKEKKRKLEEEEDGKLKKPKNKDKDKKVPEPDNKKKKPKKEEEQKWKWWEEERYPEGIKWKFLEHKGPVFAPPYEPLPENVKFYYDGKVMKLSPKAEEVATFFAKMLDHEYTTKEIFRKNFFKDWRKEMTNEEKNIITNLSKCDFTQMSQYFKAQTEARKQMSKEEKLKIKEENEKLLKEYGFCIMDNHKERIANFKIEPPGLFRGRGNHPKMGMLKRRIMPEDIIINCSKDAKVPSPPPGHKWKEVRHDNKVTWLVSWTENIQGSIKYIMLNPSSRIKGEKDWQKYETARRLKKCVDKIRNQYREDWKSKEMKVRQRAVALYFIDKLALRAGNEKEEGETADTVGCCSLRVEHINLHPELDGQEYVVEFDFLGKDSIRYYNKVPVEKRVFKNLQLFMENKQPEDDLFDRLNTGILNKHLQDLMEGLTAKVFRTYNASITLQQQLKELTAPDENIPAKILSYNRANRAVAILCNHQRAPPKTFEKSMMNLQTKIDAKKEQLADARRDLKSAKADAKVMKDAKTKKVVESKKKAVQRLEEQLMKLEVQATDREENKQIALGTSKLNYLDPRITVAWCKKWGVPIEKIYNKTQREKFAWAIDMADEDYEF
How it was run: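 Relaxation assay: 90 fmol supercoiled pBS (SK+) DNA with 30 fmol recombinant Top1 (Sf-9/baculovirus). Compound either preincubated with Top1 for 5 min before DNA addition, or added simultaneously with DNA; then 37 °C for 15 min. Vehicle 2% DMSO. Read on 1% agarose gel. EC50 from mean ± SD of three experiments.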

[4] = system: MCF7; experiment: Cytotoxicity against human MCF7 cells transfected with control SiRNA assessed as reduction in cell viability by MTT assay; type: functional, cell-based
How it was run: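 MCF7 cells transfected with Top1 or control siRNA for 72 h; knockdown confirmed by Western blot with actin as loading control. Percent survival then plotted against compound concentration.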

[5] = system: MCF7; experiment: Induction of DNA strand breaks in human MCF7 cells at 10 to 20 uM after 12 hrs by alkaline comet assay relative to control; type: functional
How it was run: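 MCF7 cells exposed 12 h; some pretreated with NAC (10 mM) for 30 min first. Alkaline comet assay; mean comet tail scored over 20–25 cells (average ± SEM).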

[6] = system: HCT-116; experiment: Cytotoxicity against human HCT116 cells assessed as reduction in cell viability by MTT assay; type: functional, cell-based; how it was run: as §1
[7] = target: T1, DNA topoisomerase 1 (Homo sapiens); experiment: Inhibition of topoisomerase-1 in human MCF7 whole cell extracts at 0.25 to 5 uM using supercoiled pBS SK(+) DNA as substrate after 15 mins by ethidium bromide staining based agarose gel electrophoresis method
How it was run: (§2)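 Ex vivo relaxation assay with MCF7 whole-cell lysate as the Top1 source and supercoiled pBS (SK+) DNA. Compound either preincubated with lysate for 5 min before DNA, or added simultaneously; then 37 °C for 15 min. CPT control at 5 μM. Read on agarose gel; mean ± SD, n=3.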

[8] = system: MCF7; experiment: Induction of apoptosis in human MCF7 cells at 10 to 20 uM after 12 hrs in presence of ROS inhibitor NAC by Annexin V-FITC/propidium iodide staining based confocal laser microscopic method relative to control; type: functional, cell-based
How it was run: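 MCF7 cells treated for 12 h, with or without 30 min pretreatment with NAC (10 mM). Phosphatidylserine stained with annexin V-FITC, nuclei counterstained with propidium iodide, imaged by confocal microscopy. Annexin V(+) fraction scored from about 100 cells (average ± SEM).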

[9] = target: T1, DNA topoisomerase 1 (Homo sapiens); experiment: Inhibition of topoisomerase-1 in human MCF7 whole cell extracts at 0.25 to 5 uM using supercoiled pBS SK(+) DNA as substrate preincubated for 5 mins followed by substrate addition measured after 15 mins by ethidium bromide staining based agarose gel electrophoresis method; how it was run: as §2
[10] = target: T1, DNA topoisomerase 1 (Homo sapiens); experiment: Inhibition of […]-induced topoisomerase-1- genomic DNA cleavage complex in human MCF7 cells at 20 uM after 6 hrs by ICE assay; type: cell-based
How it was run: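 ICE bioassay in MCF7 cells. Treatment was CPT (10 μM) or compound (20 μM) for 12 h, or CPT for 6 h then compound for a further 6 h. Genomic DNA (0.5–4 μg) probed with anti-Top1 antibody. Quantified with n = 3, ± SEM, t test.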

[11] = target: T1, DNA topoisomerase 1 (Homo sapiens); experiment: Inhibition of CPT-induced recombinant human topoisomerase1-supercoiled pBS SK(+) DNA cleavage complex after 30 mins using topoisomerase1 expressed in baculovirus infected sf9 cells by ethidium bromide staining based agarose gel electrophoresis method
How it was run: (§3)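 Plasmid cleavage assay: 50 fmol supercoiled pBS (SK+) with 100 fmol recombinant Top1 plus compound or CPT, or Top1 with CPT before compound addition, at 37 °C for 30 min. Nicked (form II) and supercoiled (form I) DNA resolved by gel.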

[12] = target: T1, DNA topoisomerase 1 (Homo sapiens); experiment: Induction of proteasome-mediated topoisomerase-1 degradation in human MCF7 cells at 10 uM up to 12 hrs in presence of proteasome inhibitor MG132 by Western blot method; type: cell-based
How it was run: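 Whole-cell extracts of MCF7 cells treated with 10 μM for the indicated times, or preincubated with MG132 (100 nM) for 4 h before 12 h compound exposure. Top1 detected by Western blot with mouse monoclonal anti-Top1 (C21).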

[13] = target: T1, DNA topoisomerase 1 (Homo sapiens); experiment: Inhibition of recombinant human topoisomerase-1 expressed in baculovirus infected sf9 cells assessed as reduction in cleavage complex formation with supercoiled pBS SK(+) DNA at 10 to 50 uM after 30 mins by ethidium bromide staining based agarose gel electrophoresis method; how it was run: as §3

inhibition [3]: 85 to 99%
inhibition [7]: Active
inhibition [9]: Active
inhibition [10]: Active
inhibition [11]: Dose-dependent effect
Activity [12]: inactive
inhibition [13]: Active
Compound: CN(C)c1ccc(-c2c3nc(c(-c4ccc(N(C)C)cc4)c4ccc([nH]4)c(-c4ccc(C(=O)O)cc4)c4nc(c(-c5ccc(C(=O)O)cc5)c5ccc2[nH]5)C=C4)C=C3)cc1
IC50 [1]: > 10 µM
Activity [2]: inactive
IC50 [4]: 2.24 µM
fold change (FC) [5]: 8
IC50 [6]: 4.39 µM
Activity [8]: inactive
